Columns and labels:
Collagenase 3 = Collagenase 3 (Homo sapiens, UniProt P45452); assay: Inhibition of human recombinant MMP13 using Cy3-PLGLK(Cy5Q)AR-NH2 as substrate after 40 mins by spectrofluorimetry
Rattus norvegicus = assay: Intrinsic clearance in iv dosed rat; format: ADME, organism-based; conditions: in vivo
Liver microsome = assay: Metabolic stability in rat liver microsomes; format: ADME
Procedure, shortened: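 The free acid was incubated with hepatic microsomes of each species. Stability is reported as clearance in μL/min/mg microsomal protein.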

IC50 (Collagenase 3) [nM] | CL (Rattus norvegicus) [mL/min/kg] | Microsomal clearance (Liver microsome) [µL/min/mg] | Compound
0.15 | 28.3 | 180 | COc1cccc(CNC(=O)c2nc3ccc(F)c(OCCc4ccc(F)cc4)c3c(=O)[nH]2)c1
0.16 |  |  | COc1cccc(CNC(=O)c2nc3cccc(CC(=O)Nc4ccccc4)c3c(=O)[nH]2)c1
0.04 | 17 | 150 | COc1cccc(CNC(=O)c2nc3ccc(F)c(OCCc4ccccc4)c3c(=O)[nH]2)c1
4 |  |  | COc1cccc(CNC(=O)c2nc3ccc(OC)cc3c(=O)[nH]2)c1
2.2 |  |  | COc1cccc(CNC(=O)c2nc3cccc(-c4ccccc4)c3c(=O)[nH]2)c1
1.7 |  |  | COc1cccc(CNC(=O)c2nc3cccc(COCc4ccccc4)c3c(=O)[nH]2)c1
5 |  |  | COc1cccc(CNC(=O)c2nc3cccc(F)c3c(=O)[nH]2)c1
2200 |  |  | COc1cccc(CNC(=O)c2nc3cc(OC)ccc3c(=O)[nH]2)c1
0.31 |  |  | COc1cccc(CNC(=O)c2nc3cccc(OCc4ccccc4)c3c(=O)[nH]2)c1
8.6 |  |  | COc1cccc(CNC(=O)c2nc3cccc(C#N)c3c(=O)[nH]2)c1
9.7 |  |  | COc1cccc(CNC(=O)c2nc3cccc(SCCc4ccccc4)c3c(=O)[nH]2)c1
0.52 |  |  | COc1cccc(CNC(=O)c2nc3cccc(OCCCc4ccccc4)c3c(=O)[nH]2)c1
0.03 | 233 | 140 | COc1cccc(CNC(=O)c2nc3ccc(F)c(OCCc4ccc(N)cc4)c3c(=O)[nH]2)c1
2.9 |  |  | COc1cccc(CNC(=O)c2nc3cccc(CCCc4ccccc4)c3c(=O)[nH]2)c1
25 |  |  | COc1cccc(CNC(=O)c2nc3cccc(OC)c3c(=O)[nH]2)c1
23 |  |  | COc1cccc(CNC(=O)c2nc3ccc(S(C)(=O)=O)cc3c(=O)[nH]2)c1

IC50 (Collagenase 3) [nM] | CL (Rattus norvegicus) [mL/min/kg] | Microsomal clearance (Liver microsome) [µL/min/mg] | Compound
0.69 | 28.3 | 170 | COc1cccc(CNC(=O)c2nc3cccc(OCCc4ccccc4)c3c(=O)[nH]2)c1
0.99 |  |  | COc1cccc(CNC(=O)c2nc3cccc(OCCC4CCCCC4)c3c(=O)[nH]2)c1
> 10000 |  |  | COc1cccc(CNC(=O)c2nc3c(OC)cccc3c(=O)[nH]2)c1
6.3 |  |  | COc1cccc(CNC(=O)c2nc3ccc(C#N)cc3c(=O)[nH]2)c1
110 |  |  | COc1cccc(CNC(=O)c2nc3ccc(OCc4ccccc4)cc3c(=O)[nH]2)c1
1.6 |  |  | COc1cccc(CNC(=O)c2nc3cccc(OCCOCc4ccccc4)c3c(=O)[nH]2)c1
34 |  |  | COc1cccc(CNC(=O)c2nc3cccc(OCCN4CCCCC4)c3c(=O)[nH]2)c1
16 |  |  | COc1cccc(CNC(=O)c2nc3cccc(CN(C)Cc4ccccc4)c3c(=O)[nH]2)c1
9.8 |  |  | COc1cccc(CNC(=O)c2nc3ccc(-c4ccccc4)cc3c(=O)[nH]2)c1
11 |  |  | COc1cccc(CNC(=O)c2nc3ccc(F)cc3c(=O)[nH]2)c1
97 |  |  | COc1cccc(CNC(=O)c2nc3ccc(C(F)(F)F)cc3c(=O)[nH]2)c1
2.4 |  |  | CCOc1ccc2nc(C(=O)NCc3cccc(OC)c3)[nH]c(=O)c2c1
1.8 |  |  | COc1cccc(CNC(=O)c2nc3ccc(SC)cc3c(=O)[nH]2)c1
27 |  |  | COc1cccc(CNC(=O)c2nc3ccc(OC(F)(F)F)cc3c(=O)[nH]2)c1
0.53 |  |  | COc1cccc(CNC(=O)c2nc3cccc(Oc4ccccc4)c3c(=O)[nH]2)c1
4.3 |  |  | COc1cccc(CNC(=O)c2nc3cccc(NCCc4ccccc4)c3c(=O)[nH]2)c1
